Data on 27 molecules can be found in ChEMBL document CHEMBL3044699, “Synthesis and herbicidal activity of N-oxide derivatives” (2000).

In test [1] the test system is Triticum aestivum. Kind of test: Pre-emergence herbicidal activity against Triticum aestivum (wheat) assessed as reduction in length of the first leaf at 50 mol/ha relative to untreated control. The test is classed as functional. Also on record: scale not given: the % may be the effect or the level left. In outline:
(§1)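 Wheat was grown in sterilized sand flats at near-neutral pH and treated pre-emergence at 6.4–19.6 kg/ha in acetone-, DMSO- or Tween 80-containing vehicles. Length of first leaf, aerial weight and radicular weight were compared with untreated control and scored 4 (100–80% reduction), 3 (79–50%), 2 (49–20%), 1 (19–1%) or 0 (increase). Atrazine 2.5 kg/ha was the positive control. Duplicate runs; ANOVA.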

Test [2] has as its system Triticum aestivum. Briefly: Post-emergence herbicidal activity against Triticum aestivum (wheat) at 50 mol/ha measured 10 days post compound application. Format: functional, organism-based. A digest of the protocol:
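Post-emergence greenhouse test on T. aestivum, set up identically to the pre-emergence test: sterilized sand flats at near-neutral pH, application at 6.4–19.6 kg/ha in acetone/DMSO/water-based vehicles, and reduction of plant parameters versus untreated control scored on a 0–4 scale. Atrazine 2.5 kg/ha was the positive control. Duplicate; ANOVA.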

Test [3] concerns Triticum aestivum. Briefly: Pre-emergence herbicidal activity against Triticum aestivum (wheat) assessed as germination seeds level at 50 mol/ha relative to untreated control. The test is classed as functional. In outline: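 Pre-emergence greenhouse assay on T. aestivum sown in sterilized sand in celled flats, with the medium near neutral pH. Compound was applied in acetone/H₂O, DMSO/H₂O, acetone/DMSO or acetone/DMSO/H₂O/Tween 80 at 6.4–19.6 kg/ha. Percentage of germinated seeds was calculated against untreated control. Atrazine (2.5 kg/ha, 12 mol/ha) was the positive control. Run in duplicate; ANOVA.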

Test [4] concerns Triticum aestivum. Kind of test: Pre-emergence herbicidal activity against Triticum aestivum (wheat) assessed as reduction in radicular weight at 50 mol/ha relative to untreated control. Details: scale not given: the % may be the effect or the level left. Format: functional. A digest of the protocol:
as §1

Test [5] deals with Triticum aestivum. Briefly: Pre-emergence herbicidal activity against Triticum aestivum (wheat) assessed as reduction in aerial weight at 50 mol/ha relative to untreated control. Details: scale not given: the % may be the effect or the level left. Format: functional. In outline:
as §1

Test [6] concerns Triticum aestivum. Briefly: Stimulation of plant growth parameters in Triticum aestivum (wheat) assessed as increase in aerial weight at 50 mol/ha. The test is classed as functional, organism-based. A digest of the protocol:
as §1

Test [7] concerns Triticum aestivum. Kind of test: Stimulation of plant growth parameters in Triticum aestivum (wheat) assessed as increase in length of the first leaf at 50 mol/ha. The test is classed as functional, organism-based. In outline:
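Pre-emergence greenhouse whole-plant test on T. aestivum L. Seeds were grown in sterilized sand in celled flats, with the medium near neutral pH. Compound was applied in acetone/H₂O, DMSO/H₂O, acetone/DMSO or acetone/DMSO/H₂O/Tween 80 vehicle, at 6.4–19.6 kg/ha by weight. Length of first leaf was compared with untreated control, with a score of 0 marking an increase. Atrazine at 2.5 kg/ha was the positive control. Run in duplicate and analysed by ANOVA.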

The test system of test [8] is Triticum aestivum. Briefly: Stimulation of plant growth parameters in Triticum aestivum (wheat) assessed as increase in radicular weight at 50 mol/ha. The test is classed as functional, organism-based. In outline:
as §1

Activity calls are given as the source filed them. No cut-off for these calls is given here.

`O=C(O)c1ccc2no[n+]([O-])c2c1`: the Activity in test [1] came to 1%; in test [3] it was 100%; in test [4], 1%; in test [5] it was 1%. Moreover, the outcome in test [2] was inactive.

For the molecule `CCCCNC(=O)c1ccc2c(c1)no[n+]2[O-]`, the Activity in test [1] came to 3%; in test [3] it was 46%; in test [4] it was 3%; in test [5], 3%.

`[O-][n+]1onc(-c2ccccc2)c1CNc1ccc(Br)cc1`: the Activity in test [1] is 2%; in test [3] it was 100%; in test [4], 1%; in test [5] it was 1%.

On to `O=C1c2ccccc2C(=O)N1Cc1c(-c2ccccc2)no[n+]1[O-]`, for which the figures for the Activity in test [3] and in test [4] were 100% and 1%, respectively. The outcome in test [6] and in test [7] was Active.

For `Cc1c(/C=N/NC(N)=O)no[n+]1[O-]`, the results for the Activity in test [3], in test [4] and in test [5] were 89%, 3% and 4%, respectively.

With `[O-][n+]1onc(-c2ccccc2)c1CNc1ccc(Cl)cc1`, the Activity in test [1] was 1%; in test [3], 100%; in test [4], 1%; in test [5], 1%.

As to `CCCCCCNC(=O)N/N=C/c1no[n+]([O-])c1C`, the Activity is on record as 3% in test [1], 95% in test [3], 3% in test [4] and 4% in test [5].

Consider `O=C(c1ccc2c(c1)no[n+]2[O-])N1CCOCC1`, for which the Activity in test [1] came out at 3%; in test [3], 100%; in test [4], 3%; in test [5] it was 3%.

On to `COC(=O)N/N=C/c1ccc2nonc2c1`, for which the Activity in test [3] is listed as 100%. Also, the outcome in test [6], in test [7] and in test [8] was Active.

With `[O-][n+]1onc(-c2ccccc2)c1CCl`, the Activity was 1% in test [1], 100% in test [3], 1% in test [4] and 1% in test [5]. Also, the outcome in test [2] was inactive.

For `NC(=S)N/N=C/c1c(-c2ccccc2)no[n+]1[O-]`, the values for the Activity in test [1], in test [3] and in test [4] were 2%, 100% and 3%, respectively. The outcome in test [6] was Active.

Turning to `[O-][n+]1onc2ccccc21` [BENZO[C][1,2,5]OXADIAZOLE 1-OXIDE], the result in test [1], in test [2], in test [4] and in test [5] was inactive. In addition, in test [3], the Activity is recorded as 100%.

With `O=C(Nc1ccc(Cl)cc1)c1ccc2c(c1)no[n+]2[O-]`, the Activity in test [1] is recorded as 3%; in test [3] it was 96%; in test [4], 4%; in test [5], 3%.

Regarding `Cc1c(/C=N/NC(N)=S)no[n+]1[O-]`, the results for the Activity in test [3], in test [4] and in test [5] were 92%, 4% and 4%, respectively.

On to `[O-][n+]1onc(-c2ccccc2)c1CN1CCN(c2ncccn2)CC1`, for which the result in test [1], in test [2], in test [4] and in test [5] was inactive. In test [3], the Activity is 100%.

As for `O=C(NCCc1ccccc1)N/N=C/c1ccc2c(c1)no[n+]2[O-]`, the Activity in test [1] is given as 2%; in test [3], 100%; in test [4], 2%; in test [5], 2%.

As to `COC(=O)N/N=C/c1ccc2c(c1)[n+]([O-])c(C)c(C)[n+]2[O-]`, the Activity in test [3] was 100%. The outcome in test [6], in test [7] and in test [8] was Active.

Regarding `Cc1c(C=O)no[n+]1[O-]`, the Activity in test [1] stood at 1%; in test [3] it was 100%; in test [4] it was 1%. Moreover, the outcome in test [6] was Active.

For the molecule `Cc1c(C)[n+]([O-])c2cc(/C=N/NC(=O)NCCc3ccccc3)ccc2[n+]1[O-]`, the Activity in test [3] was 100%; in test [4], 1%. In addition, the outcome in test [6] and in test [7] was Active.

As to `COC(=O)N/N=C/c1c(-c2ccccc2)no[n+]1[O-]`, the Activity in test [1] was 2%; in test [3], 100%; in test [4], 2%. Also, the outcome in test [6] was Active.

As to `O=Cc1ccc2no[n+]([O-])c2c1` [6-FORMYLBENZO[C][1,2,5]OXADIAZOLE1-OXIDE], the results for the Activity in test [1], in test [3] and in test [5] were 2%, 100% and 1%, respectively. Further, in test [8], the outcome was Active.

For `COC(=O)N/N=C/c1no[n+]([O-])c1C`, the Activity in test [1] stood at 3%; in test [3] it was 15%; in test [5] it was 3%. Moreover, the result in test [8] was Active.

Take `Cc1ccc2no[n+]([O-])c2c1` [6-METHYLBENZO[C][1,2,5]OXADIAZOLE1-OXIDE]: the Activity in test [1] came to 3%; in test [3], 100%; in test [4], 3%; in test [5], 3%.

As to `COCCNC(=O)c1ccc2c(c1)no[n+]2[O-]`, the Activity in test [1] stood at 2%; in test [3] it was 100%; in test [4], 1%; in test [5], 1%.

Take `COc1ccc(NCc2c(-c3ccccc3)no[n+]2[O-])cc1`: the Activity in test [1] is 1%; in test [3] it was 100%; in test [4], 1%; in test [5] it was 1%.

With `COC(=O)N/N=C/c1ccc2c(c1)no[n+]2[O-]`, the Activity was 1% in test [1], 75% in test [3], 3% in test [4] and 1% in test [5].

Consider `O=Cc1c(-c2ccccc2)no[n+]1[O-]`, for which the Activity in test [1] was found to be 1%; in test [3], 100%; in test [4], 1%. In test [6], the result was Active.
